MIC data for seven compounds are collected here from ChEMBL document CHEMBL1150157, “Five new steroidal saponins from Solanum chrysotrichum leaves and their antimycotic activity” (2002).

In brackets after ≈: the same amount, converted by molar mass. Some results are limits rather than exact numbers.

Holding throughout (assay type): functional
The subject of one experiment is Candida albicans. The experiment is described as follows: Antimicrobial activity against Candida albicans ATCC 10231 after 24 hrs by agar dilution method. Put shortly:
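C. albicans kept on Sabouraud glucose agar, which also served as the assay medium. Pure compounds in DMSO were diluted 2-fold serially (400–3.125 µg/mL) into the agar, final DMSO ≤2%. An inoculum of 10^5 cells/mL (hemocytometer) was spotted with a 0.010 mL calibrated loop. Plates were held at 29 °C for 24 h, in triplicate. MIC was the lowest concentration inhibiting visible growth.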

Experiment [1] deals with Trichophyton mentagrophytes. The experiment is described as follows: Antimicrobial activity against Trichophyton mentagrophytes ATCC 28185 after 72 hrs by agar dilution method. The settings on record: ATCC 28185, 72 h. Put shortly:
(§1)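 Dermatophytes maintained on potato dextrose agar at 27 °C. Assayed by agar dilution on Sabouraud glucose agar. Pure compounds in DMSO were serially diluted 2-fold (400–3.125 µg/mL) into the medium, with final DMSO ≤2%. Spots of 10^6 spores/mL (hemocytometer count) were applied with a 0.010 mL loop. Plates ran at 29 °C for 72 h, in triplicate. MIC was the lowest concentration with no visible growth.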

For another experiment, the system named is Trichophyton rubrum. The experiment is described as follows: Antimicrobial activity against Trichophyton rubrum ATCC 28188 after 72 hrs by agar dilution method. The settings on record: ATCC 28188, 72 h. The gist of the method: as §1
The subject of a further experiment is Aspergillus niger. The experiment is described as follows: Antimicrobial activity against Aspergillus niger ATCC 10335 after 48 hrs by agar dilution method. The settings on record: ATCC 10335, 48 h. The gist of the method: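 A. niger maintained on potato dextrose agar at 27 °C. Tested by agar dilution on Sabouraud glucose agar with 2-fold serial DMSO dilutions of pure compounds (400–3.125 µg/mL) added to the medium, final DMSO ≤2%. Inoculum was 10^6 spores/mL, hemocytometer-counted, applied by 0.010 mL loop. Incubation at 29 °C for 48 h, in triplicate. MIC was the lowest concentration preventing visible growth.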

As to NYSTATIN, in the experiment on Candida albicans, the MIC came out at 8 µg/mL.
As to `C[C@@H]1CC[C@@]2(OC1)O[C@H]1C[C@H]3[C@@H]4C[C@H](O[C@@H]5OC[C@@H](O)[C@H](O)[C@H]5O)[C@H]5C[C@@H](O)CC[C@]5(C)[C@H]4CC[C@]3(C)[C@H]1[C@@H]2C`, the minimum inhibitory concentration (MIC) in experiment [1] was 100 µg/mL (≈ 177 µM); with Trichophyton rubrum, 100 µg/mL (≈ 177 µM); with Aspergillus niger, > 400 µg/mL; in the experiment with Candida albicans (ATCC 10231, 24 h), 200 µg/mL (≈ 354 µM).
In the case of `C[C@@H]1CC[C@@]2(OC1)O[C@H]1C[C@H]3[C@@H]4C[C@H](O[C@@H]5O[C@H](C)[C@@H](O)[C@H](O[C@@H]6O[C@@H](C)[C@H](O)[C@@H](O)[C@H]6O)[C@H]5O)[C@H]5C[C@@H](O)CC[C@]5(C)[C@H]4CC[C@]3(C)[C@H]1[C@@H]2C`, the MIC was found to be 200 µg/mL (≈ 276 µM) in experiment [1]; 50 µg/mL (≈ 69 µM) in the experiment on Trichophyton rubrum; 400 µg/mL (≈ 552 µM) in the experiment with Aspergillus niger; 200 µg/mL (≈ 276 µM) against Candida albicans (ATCC 10231, 24 h).
Regarding `C[C@@H]1CC[C@@]2(OC1)O[C@H]1C[C@H]3[C@@H]4C[C@H](O[C@@H]5O[C@H](C)[C@@H](O)[C@H](O[C@@H]6OC[C@@H](O)[C@H](O)[C@H]6O)[C@H]5O)[C@H]5C[C@@H](O)CC[C@]5(C)[C@H]4CC[C@]3(C)[C@H]1[C@@H]2C`, the MIC in experiment [1] was determined as 12.5 µg/mL (≈ 17.6 µM); against Trichophyton rubrum, 12.5 µg/mL (≈ 17.6 µM); in the experiment on Aspergillus niger, 100 µg/mL (≈ 141 µM); in the experiment on Candida albicans (ATCC 10231, 24 h) it was 200 µg/mL (≈ 281 µM).
Turning to `Clc1ccc(COC(Cn2ccnc2)c2ccc(Cl)cc2Cl)c(Cl)c1` (centres undefined) [MICONAZOLE], the MIC was determined as 4 µg/mL (≈ 9.61 µM) in experiment [1], 4 µg/mL (≈ 9.61 µM) in the experiment on Trichophyton rubrum and 8 µg/mL (≈ 19.2 µM) in the experiment on Aspergillus niger.
With `C[C@@H]1CC[C@@]2(OC1)O[C@H]1C[C@H]3[C@@H]4C[C@H](O[C@@H]5O[C@H](C)[C@@H](O)[C@H](O)[C@H]5O)[C@H]5C[C@@H](O)CC[C@]5(C)[C@H]4CC[C@]3(C)[C@H]1[C@@H]2C`, the MIC in experiment [1] was 25 µg/mL (≈ 43.2 µM); in the experiment on Trichophyton rubrum, 50 µg/mL (≈ 86.4 µM); against Aspergillus niger, > 400 µg/mL; with Candida albicans (ATCC 10231, 24 h) it was 200 µg/mL (≈ 346 µM).
In the same order, the values of `C[C@H]1CO[C@@]2(O[C@H]3C[C@H]4[C@@H]5C[C@H](O[C@@H]6O[C@H](C)[C@@H](O)[C@H](O[C@@H]7O[C@@H](C)[C@H](O)[C@@H](O)[C@H]7O)[C@H]6O)[C@H]6C[C@@H](O)CC[C@]6(C)[C@H]5CC[C@]4(C)[C@H]3[C@@H]2C)[C@@H](O)C1` are 200 µg/mL (≈ 270 µM), 200 µg/mL (≈ 270 µM), 200 µg/mL (≈ 270 µM) and 200 µg/mL (≈ 270 µM).
